Screening data as filed in PubChem.
Hits are enriched below; roughly 3.6% of the tested compounds scored in any of these assays.
ATG4B inh – ATG4B (human) cysteine protease inhibition. Q9Y4P1. ATG4B cleavage of LC3-PLA2, NBD-HPC fluorescence, 1 h. inhibition, % at 8.33 µM. hit rate 0.51% among 340,000; in the data active = inhibition above about 40%
SENP1 inh – inhibitors of human SENP1 SUMO protease catalytic domain | Q9P0U3 | recombinant SENP1 catalytic domain, CyPet-SUMO1-YPet FRET cleavage | inhibition, % at 10 µM | hit rate 0.21% among 360,000 | AID 624204;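 active = inhibition at least 30% at 10 µM, raw YFP signal under a set limit, fluorescence ratio 0.5 to 1.5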;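 also: 0% = enzyme with DMSO and 100% = no enzyme wells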
Target sequence (Q9P0U3 419-644 limits assumed): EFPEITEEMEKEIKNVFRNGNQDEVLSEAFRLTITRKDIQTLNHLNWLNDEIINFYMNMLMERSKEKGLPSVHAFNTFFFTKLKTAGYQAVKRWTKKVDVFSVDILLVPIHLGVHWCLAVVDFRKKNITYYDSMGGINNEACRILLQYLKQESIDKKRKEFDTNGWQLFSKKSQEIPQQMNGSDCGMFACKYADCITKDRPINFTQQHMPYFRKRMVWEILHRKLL
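Material: hSENP1 catalytic domain, recombinant; medium: Tris pH 8 with BME, BSA, NP40 and catalase; compound: single concentration of 10 µM compound, 0.5% DMSO final; technique: FRET read of cyan and yellow fluorescence; timing: 50 min enzyme reaction, room temperature, light-protected; reagent: SFCypet-SUMO1-SFYpet substrate at 25 nM; control set: no-enzyme low, enzyme-DMSO high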
GRIN3A LBD mod – NR3A (human) ligand-binding domain modulation. NR3A LBD differential scanning fluorimetry, Tm shift; 0% = protein alone, 100% = glycine-bound protein. hit rate 2.5% among 340,000. Tm shift relative to glycine control, % at 25 µM;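 active = melting temperature shift of at least 10% of the positive control shift, at one fixed dose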
UCH37 inh – human UCH37 deubiquitinating enzyme inhibition. purified proteasome/UCH37, Ub-AMC cleavage fluorescence. inhibition, % (no concentration beside the values). hit rate 0.33% among 330,000. AID 588478;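 active = mean inhibition over replicate wells above about 20%, limit read from the data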;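 also: 0% = compound-free wells with enzyme and 100% = wells lacking proteasome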
Target sequence (Q9Y5K5 whole entry, looked up): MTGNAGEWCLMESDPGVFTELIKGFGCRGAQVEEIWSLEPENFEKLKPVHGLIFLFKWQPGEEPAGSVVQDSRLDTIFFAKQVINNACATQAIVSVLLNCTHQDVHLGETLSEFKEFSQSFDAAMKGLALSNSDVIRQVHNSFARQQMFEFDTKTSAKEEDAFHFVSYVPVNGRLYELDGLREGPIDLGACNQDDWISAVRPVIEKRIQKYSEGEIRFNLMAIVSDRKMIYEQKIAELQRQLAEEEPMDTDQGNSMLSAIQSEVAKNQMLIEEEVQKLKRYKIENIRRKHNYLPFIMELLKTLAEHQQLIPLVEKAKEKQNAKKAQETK
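system = Proteasome-associated human UCH37 deubiquitinase | amount = 0.15 nM proteasome as dispensed | medium = pH 7.4 Tris-HCl (50 mM) with ovalbumin, ATP-MgCl2, DTT | incubation = 30 min preincubation with enzyme, 25 min cleavage at room temperature | detection = AMC fluorescence 355/460 nm | read-out basis = percent inhibition | controls = no-proteasome and no-compound wells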
NadD block – inhibitors of Staphylococcus aureus NadD; inhibition, % at 20 µM; hit rate 0.78% among 360,000; purified NadD enzyme, colorimetric absorbance read-out; in the data active = inhibition above about 26%
Numbers without * were called inactive.

Results for CC1=Nc2ccccc2/C1=C/c1c(C)[nH]c2ccccc12 ?
ATG4B inh: 5; SENP1 inh: -13; GRIN3A LBD mod: 0; UCH37 inh: -59; NadD block: 20

How did CC(=O)Nc1sc(NN=Cc2ccc(N(C)C)cc2)nc1-c1ccc(C)cc1 do in these assays?
UCH37 inh: -34

How did C=CCN1C(=O)C(Cc2ccc(Br)cc2)SC1=NN=Cc1ccco1 (stereo not drawn) do in these assays?
UCH37 inh: 1

What do the screens show for `COc1ccc(C=NNC(=O)c2sccc2C)c2ccccc12`?
UCH37 inh: -47

Results for Cc1ccc(OCC(=O)NN=Cc2cn(Cc3ccccc3)c3ccccc23)cc1C ?
UCH37 inh: 0

Results for O=c1[nH]n2c(=O)c3c([nH]c2c1N=Nc1cccc(Cl)c1)CCC3 ?
ATG4B inh: 10; SENP1 inh: 2; GRIN3A LBD mod: 6; UCH37 inh: 18; NadD block: 21

Results for COc1cccc(NC(=S)Nc2ccc(F)cc2)c1 ?
ATG4B inh: 5; SENP1 inh: 1; GRIN3A LBD mod: -15; UCH37 inh: 3; NadD block: 3

How did O=C(/C(=C/c1ccc(Cl)cc1)c1nc2ccccc2[nH]1)c1ccccc1 do in these assays?
ATG4B inh: -5; SENP1 inh: -1; GRIN3A LBD mod: 26*; UCH37 inh: 0; NadD block: 14

Results for Nc1cc(-c2ccc(Cl)cc2)nn1S(=O)(=O)c1cccc2nsnc12 ?
ATG4B inh: -13; SENP1 inh: 2; GRIN3A LBD mod: 19*; UCH37 inh: 2; NadD block: -8

What do the screens show for `N=C(N)c1ccc(/C=C/c2ccc(C(=N)N)cc2O)cc1`?
ATG4B inh: -2; SENP1 inh: 55*; GRIN3A LBD mod: 0; UCH37 inh: -27; NadD block: -10

How did CC1=NN(c2ccccc2)C(=O)/C1=C/c1ccc[nH]1 do in these assays?
ATG4B inh: 2; SENP1 inh: 2; GRIN3A LBD mod: 17*; UCH37 inh: 9; NadD block: 6

What do the screens show for `O=C(NN=Cc1ccc2c(c1)OCO2)/C(=C/c1ccc2c(c1)OCO2)NC(=O)c1ccccc1`?
UCH37 inh: -8

How did CCN1C(=O)/C(=C2\SC(=S)N(NC(=O)c3ccccc3O)C2=O)c2ccccc21 do in these assays?
ATG4B inh: 0; SENP1 inh: 3; GRIN3A LBD mod: 14*; UCH37 inh: 3; NadD block: 12

How did Cc1cc(NC(=NS(=O)(=O)c2ccc(F)cc2F)c2ccccc2)no1 do in these assays?
UCH37 inh: -1

What do the screens show for `Cc1ccc(/C=N/NC(=O)c2ccc(C(=O)N/N=C/c3ccc(C)s3)o2)s1`?
ATG4B inh: -4; SENP1 inh: -21; GRIN3A LBD mod: 28*; NadD block: 8

What do the screens show for `COc1ccc(CCCC(=O)NN=Cc2cccs2)cc1`?
UCH37 inh: 8

How did COc1ccc2nc(C=NNC(=O)CCCCCNC(=O)OC(C)(C)C)ccc2c1 do in these assays?
UCH37 inh: -142

What do the screens show for `COCCNC(=O)C(=O)NCC1OCCN1S(=O)(=O)c1ccc2c(c1)OCCO2` (stereo not drawn)?
ATG4B inh: 28; SENP1 inh: 0; GRIN3A LBD mod: 1; UCH37 inh: 0; NadD block: -3

Results for COC(=O)c1ccc(NC(=O)c2ccc3c(c2)OCO3)cc1 ?
ATG4B inh: -6; SENP1 inh: -1; GRIN3A LBD mod: -15; UCH37 inh: -1; NadD block: -4

How did Cc1cccc(NC(=O)c2ccc(NS(=O)(=O)c3cccc4cccnc34)cc2)c1 do in these assays?
ATG4B inh: 3; SENP1 inh: 2; GRIN3A LBD mod: 30*; NadD block: 5

What do the screens show for `O=C(Nc1cccc(Cl)c1)c1cc(N=Nc2ccc([N+](=O)[O-])cc2Cl)ccc1O`?
ATG4B inh: 16; SENP1 inh: 4; GRIN3A LBD mod: 19*; UCH37 inh: 17; NadD block: 50*

How did O=C1CCNc2ccc(-c3ccccc3)cc21 do in these assays?
ATG4B inh: -11; SENP1 inh: -21; GRIN3A LBD mod: -4; UCH37 inh: -24; NadD block: 5

How did COc1cccc(OC)c1C(=O)Nc1ccc2nc(C)c(C)nc2c1 do in these assays?
ATG4B inh: -7; SENP1 inh: -2; GRIN3A LBD mod: 0; UCH37 inh: -25; NadD block: -1

How did CC1=Nc2ccccc2/C1=C/c1c(N)n2c(S(=O)(=O)CC(C)C)nsc2nc1=O do in these assays?
ATG4B inh: 4; SENP1 inh: -122; GRIN3A LBD mod: 16*; UCH37 inh: 6; NadD block: 11

How did COc1ccc(NC(=S)NC(=NS(=O)(=O)c2ccc(C)cc2)c2ccccc2)cc1 do in these assays?
UCH37 inh: 2

How did Nc1ccc(C(=O)CC(=O)Nc2ccc(Cl)cc2)cc1 do in these assays?
ATG4B inh: 1; SENP1 inh: -1; GRIN3A LBD mod: 12*; UCH37 inh: 3; NadD block: 1

What do the screens show for `CC(CC(=O)Nc1ccc2c(c1)OCCO2)=NNC(=O)COc1ccc(C)cc1Br`?
UCH37 inh: 3

Results for CCN(CC)S(=O)(=O)c1cccc(C(=O)NN=Cc2ccccc2OCC(=O)O)c1 ?
UCH37 inh: 3

How did CCOc1ccc(C(C)C)cc1S(=O)(=O)Nc1ccc(Cl)cn1 do in these assays?
ATG4B inh: -2; SENP1 inh: 3; GRIN3A LBD mod: 12*; UCH37 inh: 2; NadD block: -1

What do the screens show for `C/C(=N\NC(=O)CNc1cccc(C)c1)c1ccc(Br)s1`?
ATG4B inh: -13; SENP1 inh: 0; GRIN3A LBD mod: 12*; NadD block: 0

Results for COc1cccc(C=NNC(=O)CN(CCc2ccccc2)S(=O)(=O)c2ccc(NC(C)=O)cc2)c1 ?
UCH37 inh: 5

Results for COc1ccccc1C=NNc1cc(N(C)C)nc(N(C)C)n1 ?
UCH37 inh: 2

What do the screens show for `O=C(CN1C(=O)NC2(CCc3ccccc32)C1=O)NCc1cccc(C(F)(F)F)c1` (stereo not drawn)?
ATG4B inh: 16; SENP1 inh: -1; GRIN3A LBD mod: 11*; UCH37 inh: -2; NadD block: -3

Results for CCCc1ccc(OC(=O)c2ccc(O)cc2Cl)cc1 ?
ATG4B inh: 4; SENP1 inh: 2; GRIN3A LBD mod: 16*; UCH37 inh: 2; NadD block: -4

How did Cc1ccc(-c2csc3ncnc(NS(=O)(=O)c4ccc(Cl)cc4)c23)cc1 do in these assays?
ATG4B inh: 14; SENP1 inh: -1; GRIN3A LBD mod: 16*; UCH37 inh: 2; NadD block: 5
